Measured values as given in ChEMBL document CHEMBL1806448, “Optimization of a pyrazole hit from FBDD into a novel series of indazoles as ketohexokinase inhibitors” (Bioorg Med Chem Lett, 2011).

Legend:
[1] = target: T1, Ketohexokinase (Homo sapiens, UniProt P50053); assay: Inhibition of KHK-mediated conversion of D-fructose to fructose-1-phosphate after 60 mins by high throughput mass spectrometry analysis
T1 sequence (P50053 whole entry): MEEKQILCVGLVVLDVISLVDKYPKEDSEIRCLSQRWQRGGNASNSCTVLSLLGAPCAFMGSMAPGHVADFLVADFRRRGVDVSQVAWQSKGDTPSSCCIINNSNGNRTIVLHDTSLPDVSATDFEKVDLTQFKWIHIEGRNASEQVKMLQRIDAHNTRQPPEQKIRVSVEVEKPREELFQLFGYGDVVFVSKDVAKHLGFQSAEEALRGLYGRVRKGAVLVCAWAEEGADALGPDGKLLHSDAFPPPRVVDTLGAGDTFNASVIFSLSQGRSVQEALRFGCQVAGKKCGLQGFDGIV
Outline: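 KHK enzyme assay at 25 °C with 200 µM fructose, 100 µM ATP and 2 nM KHK under steady-state conditions for 60 min. Fructose-1-P product read out by high-throughput mass spectrometry (RapidFire). 12-point dose–response curve used to derive IC50. 384-well format.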

[2] = Metabolic stability in rat liver microsomes assessed as compound remaining after 10 mins; type: ADME, Microsome; conditions: read-out: Stability
[3] = Bioavailability in rat at 10 mg/kg, po after 24 hrs; conditions: in vivo
[4] = Clearance in rat at 2 mg/kg, iv after 24 hrs; type: ADME, organism-based; parameters: dose 2 mg/kg, route intravenous; conditions: in vivo
Outline: (§1)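 Rat pharmacokinetics over 24 h. Oral dose 10 mg/kg and iv dose 2 mg/kg.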

[5] = Cmax in rat at 10 mg/kg, po after 24 hrs; type: ADME, organism-based; parameters: dose 10 mg/kg, route oral; conditions: in vivo; outline: as §1
[6] = test system: Rattus norvegicus; assay: AUClast in rat at 10 mg/kg, po after 24 hrs; type: ADME, organism-based, Plasma; parameters: time < 24 hr, dose 10 mg/kg, route oral; conditions: in vivo; outline: as §1
[7] = Half life in rat at 10 mg/kg, po after 24 hrs; type: ADME, organism-based; parameters: dose 10 mg/kg, route oral; conditions: in vivo; outline: as §1
[8] = Volume of distribution at steady state in rat at 2 mg/kg, iv after 24 hrs; type: ADME, organism-based; parameters: dose 2 mg/kg, route intravenous; conditions: in vivo, read-out: Vdss; outline: as §1
[9] = Inhibition of sodium channel at 10 uM

Row | SMILES | IC50 [1] [nM] | further results
1 | CSc1nn(-c2ccccc2)c2cc(C3CCNCC3)ccc12 | 330 | 
2 | CCc1nc(-c2ccccc2)n2cc(N3CCNCC3)ccc12 | > 20000 | 
3 | CSc1nn(-c2cccc(C)c2)c2cc(C3=CCNCC3)ccc12 | 34 | 
4 | CSc1nn(-c2cccc(F)c2)c2cc(C3=CCNCC3)ccc12 | 42 | remaining at 10 min [2]: 96%
5 | COc1ccc(-n2nc(SC)c3ccc(C4=CCNCC4)cc32)cc1 | 87 | 
6 | CSc1nn(-c2ccccc2)c2c(OCC3CCNCC3)cccc12 | 240 | 
7 | CSc1nn(-c2ccc(F)cc2)c2cc(C3=CCNCC3)ccc12 | 23 | remaining at 10 min [2]: 105%
8 | CSc1nn(-c2ccccc2)c2c(C3=CCNCC3)cccc12 | 11500 | 
9 | CSc1nn(-c2ccccc2)c2c(OC3CCNCC3)cccc12 | 1680 | 
10 | CSc1nn(-c2ccccc2)c2cc(N3CCN(C4CCNCC4)CC3)ccc12 | 670 | 
11 | CCc1nn(-c2ccccc2)c2cc(N3CC4CNCC4C3)ccc12 (configuration not stated) |  | bioavailability [3]: 98.8%; clearance [4]: 28.9 mL/min/kg; Cmax [5]: 619 ng/mL; AUClast [6]: 5680 ng·h/mL; half-life [7]: 3.41 h; Vd [8]: 7.81 L/kg
12 | CSc1nn(-c2ccccc2)c2cc(-c3ccncc3)ccc12 | > 10000 | 
13 | CSc1nn(-c2ccccc2)c2cc(NC(=O)CC3CCNCC3)ccc12 | 680 | 
14 | CCc1nn(-c2ccccc2)c2cc(N3CCN(C4CCNCC4)CC3)ccc12 |  | inhibition [9]: 61%
15 | CCc1nn(-c2ccccc2)c2cc(N3CCN(C4CCNC4)CC3)ccc12 (configuration not stated) | 920 | bioavailability [3]: 72.4%; clearance [4]: 21.2 mL/min/kg; Cmax [5]: 399 ng/mL; AUClast [6]: 4890 ng·h/mL; half-life [7]: 19.6 h; Vd [8]: 13.9 L/kg
16 | Cn1nc(-c2ccccc2)c2cc(N3CCNCC3)ccc21 | 1280 | 
17 | CSc1nn(-c2ccccc2)c2cc(C3=CCNCC3)ccc12 | 80 | remaining at 10 min [2]: 72%
18 | CSc1nn(-c2ccc([N+](=O)[O-])cc2)c2cc(C3=CCNCC3)ccc12 | 480 | 
